{"source": "PubChem BioAssay AID504382", "about": "(The Scripps Research Institute Molecular Screening Center, 2011)", "note": "About 460 (18%) of roughly 2,500 compounds were called active.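 Rule for the calls: active = mean activation above a cutoff of low control average plus 3 SD from the earlier screen (cut at about 12% in these data); inactive = the rest.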 Only a sample is shown.", "data": [{"assay": "compound fluorescence interference without thin filaments, confirmation, artefact control for cardiac RTF calcium sensitizer project, biochemical (AID 504382)", "settings": "IANBD fluorescence interference counterscreen, buffer, EC20 Ca2+; at 7.2 µM; stronger effect = higher value; scaled: EC20 calcium 0, EC100 calcium 100", "in_short": "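Doses – one dose of 7.2 µM, 0.7% DMSO · Buffer or medium – MOPS/KCl/MgCl2/EGTA/NTA/DTT buffer, pH 7.2 · Probe or stimulus – Ca2+ fixed at EC20, 0.472 mM · Measured by – fluorescence intensity, excitation 480 nm, emission 540 nm · Read-out – fluorescence interference versus control range · Timing – 15 min compound exposure at 25 °C · Replication – triplicate wells per compound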", "values": [{"smiles": "O=C(Nc1ccc2c(c1)OCO2)c1ccc2c(c1)OCO2", "fluorescence artifact activation": "8.95% (inactive)"}, {"smiles": "COc1ccccc1N1C(C)=CC(=C(C#N)c2nc3ccccc3s2)C=C1C", "fluorescence artifact activation": "0.18% (inactive)"}, {"smiles": "N#C/C(=C/c1ccc(N2CCCCC2)o1)C(=O)NCCc1c[nH]c2ccccc12", "fluorescence artifact activation": "12.8% (active)"}, {"smiles": "Nc1cccc2c1C(=O)N(c1ccccc1)C2=O", "fluorescence artifact activation": "1.26% (inactive)"}, {"smiles": "COCc1cc(C)n(CC(=O)Nc2ccccc2C(=O)OC)c(=O)c1C#N", "fluorescence artifact activation": "5.24% (inactive)"}, {"smiles": "COc1ccccc1C(=O)NN(C)C1=NS(=O)(=O)c2ccccc21", "fluorescence artifact activation": "0.12% (inactive)"}, {"smiles": "CCOC(=O)[C@H]1[C@H]2COc3ccccc3[C@@H]2N2C(=O)CN(Cc3ccc(C)cc3)C(=O)[C@@]12C", "fluorescence artifact activation": "0.38% (inactive)"}, {"smiles": "N#CC(C(=O)NCc1ccccc1)c1nc2ccccc2nc1N1CCCC1", "note": "(stereo unspecified)", "fluorescence artifact activation": "-0.08% (inactive)"}, {"smiles": "CCC(=O)N1CCC2(CC1)Oc1ccc(Cl)cc1C(=O)C21CC(c2cccnc2)=NO1", "note": "(stereo unspecified)", "fluorescence artifact activation": "5.01% (inactive)"}, {"smiles": "CC(=O)c1nnn(-c2cccc(C#N)c2)c1C", "fluorescence artifact activation": "0.2% (inactive)"}, {"smiles": "CN(C)c1ccc(/C=C2\\NC(=S)N(Cc3ccccc3)C2=O)cc1", "fluorescence artifact activation": "91.1% (active)"}, {"smiles": "CC1(C)C2CCC(C2)C1(C)N=C1OC(CCl)CS1", "note": "(stereo unspecified)", "fluorescence artifact activation": "1.52% (inactive)"}, {"smiles": "Cc1cc(C)n(CC(O)COc2ccccc2)n1", "note": "(stereo unspecified)", "fluorescence artifact activation": "0.59% (inactive)"}, {"smiles": "CN(/N=C/c1ccc(N(C)C)cc1)C1=NS(=O)(=O)c2ccccc21", "fluorescence artifact activation": "6.25% (inactive)"}, {"smiles": "COc1cc(/C=C/C(O)=C/C(=O)/C=C/c2ccc(O)cc2)ccc1O", "fluorescence artifact activation": "0.51% (inactive)"}, {"smiles": "CC(=O)c1ccc2c(c1)c(C#N)c1ccccc1[n+]2[O-]", "fluorescence artifact activation": "57.1% (active)"}, {"smiles": "O=C(Nc1ccccc1C(=O)N/N=C/c1ccco1)c1ccc(F)cc1", "fluorescence artifact activation": "1.44% (inactive)"}, {"smiles": "O=C(NCc1csc2ccccc12)Nc1cc(Cl)cc(Cl)c1", "fluorescence artifact activation": "0.06% (inactive)"}, {"smiles": "CC(=O)NC(CCS(C)(=O)=O)C(=O)Nc1cc(C)on1", "note": "(stereo unspecified)", "fluorescence artifact activation": "0.57% (inactive)"}, {"smiles": "Cc1ccc(C(=O)N2C(=O)C(c3ccccc3)Oc3ccccc32)cc1", "note": "(stereo unspecified)", "fluorescence artifact activation": "0.42% (inactive)"}, {"smiles": "Cc1ccc(S(=O)(=O)N2CCOCC2)cc1C(=O)N1C(=O)c2cccc(N)c2C1=O", "fluorescence artifact activation": "0.13% (inactive)"}, {"smiles": "COc1ccc(N2CCN(S(=O)(=O)Cc3ccccc3)CC2)cc1", "fluorescence artifact activation": "0.08% (inactive)"}, {"smiles": "CN(C(=O)C1CCC1C(=O)O)c1nc(-c2ccc(Cl)s2)cs1", "note": "(stereo unspecified)", "fluorescence artifact activation": "21.3% (active)"}, {"smiles": "Cc1oc(-c2cc3c(cc2Cl)OCO3)nc1CN1CCCC(C(=O)N2CCOCC2)C1", "note": "(stereo unspecified)", "fluorescence artifact activation": "190% (active)"}, {"smiles": "COc1ccc(C2=NN(C(=O)CSc3ncccn3)C(c3ccc(C)cc3)C2)cc1", "note": "(stereo unspecified)", "fluorescence artifact activation": "202% (active)"}, {"smiles": "COCCNC(=O)c1c(CS(=O)(=O)c2ccccc2)noc1C(=O)NCc1ccccc1", "fluorescence artifact activation": "-0.04% (inactive)"}, {"smiles": "CCN1/C(=C\\C=C(C(C)=O)C(C)=O)Sc2ccccc21", "fluorescence artifact activation": "0.42% (inactive)"}, {"smiles": "C=CCN1C=CC(=CC=C(C#N)C#N)C=C1", "fluorescence artifact activation": "251% (active)"}, {"smiles": "CC(C)(C)OC(=O)N1CCC(Cc2cc(-c3cccnc3)no2)(C(=O)O)CC1", "fluorescence artifact activation": "3.74% (inactive)"}, {"smiles": "COc1ccc(C(=O)Cn2cnc3ccccc3c2=O)cc1OC", "fluorescence artifact activation": "0.22% (inactive)"}, {"smiles": "COc1ccc(NC(=O)C(c2ccc(C)cc2)N(C)C(=O)Cc2cccs2)cc1", "note": "(stereo unspecified)", "fluorescence artifact activation": "0.03% (inactive)"}, {"smiles": "CC1CCN(S(=O)(=O)c2ccc(N=NC3=C(O)CC(C)(C)CC3=O)cc2)CC1", "fluorescence artifact activation": "1.03% (inactive)"}, {"smiles": "CN1C(=O)c2cccc3c(N(C)C)ccc(c23)C1=O", "fluorescence artifact activation": "70.1% (active)"}, {"smiles": "CC/C(=C/c1sc2ccccc2[n+]1CC)SC", "fluorescence artifact activation": "2.16% (inactive)"}, {"smiles": "O=C(NCC1CC1)c1cccc2c1C(=O)c1ccc(N3CCCC3)cc1S2(=O)=O", "fluorescence artifact activation": "69.4% (active)"}, {"smiles": "Cc1cccn2c(=O)c3cc(C#N)c(=NC(=O)c4cccs4)n(CCCOC(C)C)c3nc12", "fluorescence artifact activation": "-0.06% (inactive)"}, {"smiles": "Cc1ccc(CNC(=O)CCn2cc(-c3ccc(C)cc3)nc2-c2ccncc2)cc1", "fluorescence artifact activation": "18.1% (active)"}, {"smiles": "COc1ccc(CN2CCC(=O)N([C@H](CO)c3ccccc3)CC2)cc1", "fluorescence artifact activation": "6.01% (inactive)"}, {"smiles": "COc1ccc(-c2cc(C3CC3)nc(SCC(=O)c3cccs3)c2C#N)cc1", "fluorescence artifact activation": "0.1% (inactive)"}, {"smiles": "O=c1[nH]c2ccc(N=Cc3c(O)ccc4cc(Br)ccc34)cc2[nH]1", "fluorescence artifact activation": "-0.04% (inactive)"}, {"smiles": "O=C(OCCN1C(=O)c2cccc3c(N4CCOCC4)ccc(c23)C1=O)c1ccc(Cl)cc1Cl", "fluorescence artifact activation": "8.85% (inactive)"}, {"smiles": "CCCCCCn1c(=O)[nH]c2nc3cc(N)c(C)cc3nc2c1=O", "fluorescence artifact activation": "45.6% (active)"}, {"smiles": "COc1ccc(OC)c(NC(=O)NCCc2cccc(Cl)c2)c1", "fluorescence artifact activation": "0.03% (inactive)"}, {"smiles": "COc1ccc(-c2nn(CCC(=O)O)cc2/C=C2\\SC(N)=NC2=O)cc1", "fluorescence artifact activation": "0% (inactive)"}, {"smiles": "COc1cccc2c1C(=O)c1c(O)c3c(c(O)c1C2=O)CC(O)(C(C)=O)CC3OC1CC(N(C)C)C(O)C(C)O1", "note": "(stereo unspecified)", "fluorescence artifact activation": "0% (inactive)"}, {"smiles": "COc1ccc(C(=O)OC/C(O)=C(\\C#N)c2nc3ccccc3[nH]2)cc1S(=O)(=O)N1CCOCC1", "fluorescence artifact activation": "0.13% (inactive)"}, {"smiles": "N#CC1=C(N)SC(N)=C(C#N)C1c1cccc(O)c1", "fluorescence artifact activation": "0.07% (inactive)"}, {"smiles": "CC/C(=N/Nc1cccc(C)c1)c1cnnc(SC)n1", "fluorescence artifact activation": "3.63% (inactive)"}, {"smiles": "COc1ccc(/C=c2\\s/c(=C/C(=O)c3ccc(C)cc3)[nH]c2=O)cc1OC", "fluorescence artifact activation": "0.04% (inactive)"}, {"smiles": "Cc1ccccc1NS(=O)(=O)c1ccc(OCC(=O)N2CCCCC2)cc1", "fluorescence artifact activation": "-0.04% (inactive)"}, {"smiles": "COc1cccc(C2CC(c3ccccc3)n3ncnc3N2)c1", "note": "(stereo unspecified)", "fluorescence artifact activation": "7.41% (inactive)"}, {"smiles": "CC(C)CN1CCN(Cc2cccn2-c2ccc(Cl)cn2)CC1CCO", "note": "(stereo unspecified)", "fluorescence artifact activation": "26.8% (active)"}, {"smiles": "CN(C)c1ccc(C=C2SC(=S)NC2=O)cc1", "fluorescence artifact activation": "0.13% (inactive)"}, {"smiles": "COC(=O)C/C(O)=C(/N=Nc1cccc(C(F)(F)F)c1)C(=O)OC", "fluorescence artifact activation": "0.94% (inactive)"}, {"smiles": "CCc1cc(=O)n2c([nH]c3ccccc32)c1C#N", "fluorescence artifact activation": "0.24% (inactive)"}, {"smiles": "COc1ccccc1C(=O)Nc1nnn(C)n1", "fluorescence artifact activation": "-0.09% (inactive)"}]}]}
